TRPC4 potent: TRPC4 (mouse) allosteric potentiation. Q9QUQ5. HEK293 TRPC4beta/mu-opioid, DAMGO EC20, Fluo-4 Ca2+ flux; stronger effect = higher value. B-score at 10 µM. hit rate 0.42% among 310,000. AID 2227;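 active = B-score of calcium response area above 5 SD of library B-scores, with initial fluorescence ratio within 5 SD of library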;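 note: B-score of integrated fluorescence ratio over time as area under calcium response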
TRPC4 agonist: activators of mouse TRPC4 channel | HEK293 TRPC4beta/mu-opioid, Fluo4 calcium fluorescence; stronger effect = higher value | Q9QUQ5 | hit rate 0.49% among 310,000 | B-score at 10 µM;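 active = B-score above 5 SD of library B-scores, and initial fluorescence ratio not above library mean plus 5 SD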;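 note: positive B-score marks a calcium rise read as TRPC4 activation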
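Assay system: HEK293 stable line with TRPC4beta plus mu-opioid receptor; schedule: 45 min room-temperature Fluo4 loading, 110 s read; technique: kinetic Fluo4 calcium fluorescence; evaluation: integrated baseline-normalised fluorescence ratio, converted to per-well B score; controls: buffer (low) and maximal DAMGO (high)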
TRPC6 activator: activates the mouse TRPC6 cation channel; Q61143; HEK293-TRPC6 membrane potential dye fluorescence; stronger effect = higher value; B-score at 10 µM; hit rate 0.13% among 310,000; AID 2550;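 active = B-score of the integrated fluorescence ratio above library mean plus 3 SD, and starting fluorescence ratio within library mean plus 5 SD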;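 note: higher score means more depolarization so channel activation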
Target sequence (Q61143 whole entry, looked up): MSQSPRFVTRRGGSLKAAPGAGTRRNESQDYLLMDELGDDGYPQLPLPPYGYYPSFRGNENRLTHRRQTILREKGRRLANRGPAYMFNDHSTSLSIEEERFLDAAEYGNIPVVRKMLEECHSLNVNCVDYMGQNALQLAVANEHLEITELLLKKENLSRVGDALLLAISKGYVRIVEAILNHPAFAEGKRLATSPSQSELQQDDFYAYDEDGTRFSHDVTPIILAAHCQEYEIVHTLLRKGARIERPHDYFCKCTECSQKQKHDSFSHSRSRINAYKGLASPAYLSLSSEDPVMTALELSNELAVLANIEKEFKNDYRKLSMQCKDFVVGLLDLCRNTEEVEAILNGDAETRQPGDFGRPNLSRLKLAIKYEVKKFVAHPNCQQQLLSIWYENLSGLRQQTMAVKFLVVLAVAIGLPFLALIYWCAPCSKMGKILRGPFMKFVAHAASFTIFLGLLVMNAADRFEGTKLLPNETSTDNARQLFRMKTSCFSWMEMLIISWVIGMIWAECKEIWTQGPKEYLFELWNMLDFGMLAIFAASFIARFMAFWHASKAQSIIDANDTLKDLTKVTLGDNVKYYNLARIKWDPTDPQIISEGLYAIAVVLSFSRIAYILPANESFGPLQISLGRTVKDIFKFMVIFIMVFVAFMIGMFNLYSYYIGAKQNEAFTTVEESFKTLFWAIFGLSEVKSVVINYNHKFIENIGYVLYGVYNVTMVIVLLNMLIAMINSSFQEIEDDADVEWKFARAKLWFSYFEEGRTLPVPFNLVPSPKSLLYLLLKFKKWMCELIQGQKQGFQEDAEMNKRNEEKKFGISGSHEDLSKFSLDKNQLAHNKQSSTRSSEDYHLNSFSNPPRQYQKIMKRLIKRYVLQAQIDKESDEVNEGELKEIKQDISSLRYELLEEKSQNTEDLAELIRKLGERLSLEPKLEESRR
TRPC4 inh: blocks the mouse TRPC4 cation channel. Q9QUQ5. HEK293 TRPC4beta/mu-opioid, DAMGO-evoked Fluo4 calcium flux; stronger effect = lower value. B-score at 10 µM. hit rate 0.39% among 300,000;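 active = B-score over 3 SD under the library average, no early fluorescence shift, positive overall ratio signal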
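Assay system: HEK293 cells with stable TRPC4beta plus mu-opioid receptor expression; Probe or stimulus: DAMGO in two steps, submaximal then maximal; Dosing: single-point compound dosing; Measured by: Fluo4 calcium-dye fluorescence, kinetic read; Read-out basis: B score from integrated Fluo4 fluorescence ratio.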
TRPC6 inh: inhibitors of mouse TRPC6 channel; Q61143; HEK293-TRPC6, membrane potential dye, ACh-evoked depolarization; stronger effect = lower value; B-score at 10 µM; hit rate 1.1% among 310,000;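 active = B-score under library mean minus 3 SD, initial fluorescence not abnormally high, positive integrated signal ratio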;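 note: B-score derived from integrated fluorescence ratio over the kinetic read; more negative B-score means stronger inhibition of depolarization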
TRPC4 sel inh 2: mouse TRPC4 off-target activity of TRPC6 inhibitors, second screen; inhibition, % at 10 µM; HEK293 TRPC4/MOR, membrane potential dye fluorescence; channel activated by saturating DAMGO dose; shares compounds with TRPC6 inh; hit rate 42% among 920;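 active = compounds whose fluorescence signal differed from control wells by over 3 SD, either direction, in both duplicate plates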
TRPC4 spec: selectivity of TRPC6 inhibitors: effect on mouse TRPC4. shares compounds with TRPC6 inh. HEK293 TRPC4/mu-opioid, membrane potential fluorescence. activity change, negative = inhibition, % at 10 µM. hit rate 61% among 920. AID 2777;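 active = rise or fall in signal beyond 3 SD of buffer-only wells in both replicate plates, either sign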;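 note: integrated kinetic ratio of fluorescence range over baseline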
HEK293 MPD ctr 2-1: second counter-screen for TRPC6 inhibitors: parental HEK293 cells | shares compounds with TRPC6 inh | parental HEK293 membrane potential dye fluorescence; maximal acetylcholine challenge after compound addition | signal change vs control, % at 10 µM | hit rate 31% among 920 | AID 2779;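 active = membrane potential signal moving either way by over 3 SD of the maximum-effect control, in both duplicate plates, meaning non-specific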
HEK293 MPD ctr-1: parental HEK293 nonspecific activity of TRPC6 inhibitors; membrane potential signal change, % at 10 µM; shares compounds with TRPC6 inh; parental HEK293 membrane potential dye fluorescence; hit rate 60% among 920;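 active = membrane potential signal shifting up or down by more than 3 SD of buffer-only wells, on both duplicate plates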
HEK293 MPD ctr-2: counter-screen for TRPC6 modulators: effect in parental HEK293 cells. shares compounds with TRPC6 inh. membrane potential dye fluorescence. membrane potential signal change, % at 10 µM. hit rate 51% among 2,400. AID 488924;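 active = membrane potential signal moves up or down beyond 5 SD from buffer-only wells, on both duplicate plates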
HEK293 MPD ctr 2-2: parental HEK293 nonspecific activity of TRPC6 modulators, second screen. shares compounds with TRPC6 inh. membrane potential dye fluorescence; after compound, maximal acetylcholine stimulation. inhibition, % at 10 µM. hit rate 14% among 2,400;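 active = membrane potential signal drops by more than 5 SD from the mean control signal, in both duplicate plates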;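 note: plate controls were acetylcholine ECmax control wells for no effect and buffer only wells for full effect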
TRPC4 ctr mod: tests whether TRPC6 modulators also affect mouse TRPC4; shares compounds with TRPC6 inh; HEK293 TRPC4/mu-opioid, membrane potential fluorescence; percent change from control (negative = decrease, positive = increase), % at 10 µM; hit rate 69% among 2,400;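 active = membrane potential signal moved up or down beyond 5 SD of buffer control wells, in both duplicate plates, actives on both sides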;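 note: plate controls were assay buffer wells for no effect and DAMGO maximal-effect wells for full effect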
TRPC4/MOR inh 2: second check of whether TRPC6 modulators also affect mouse TRPC4; shares compounds with TRPC6 inh; HEK293 TRPC4/mu-opioid, membrane potential dye fluorescence; stimulated with maximal-effect DAMGO; inhibition, % at 10 µM; hit rate 55% among 2,400; AID 488928;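 active = drop in membrane potential signal beyond 5 SD of the control wells in both duplicate plates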;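 note: TRPC4 counter screen for TRPC6 hits run under conditions tuned for TRPC6 not TRPC4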
TRPC6 block conf: confirmation of mouse TRPC6 inhibitors. shares compounds with TRPC6 inh. HEK293-TRPC6, membrane potential dye, ACh-evoked depolarization. inhibition, % at 10 µM. hit rate 43% among 3,300. AID 488960;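 active = fluorescence ratio falls more than 5 SD below the full-stimulation control mean, in both duplicate runs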;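 note: integrated fluorescence ratio of peak minus minimum over baseline after agonist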
TRPC6 act confirm: mouse TRPC6 activator confirmation; activation, % at 10 µM; shares compounds with TRPC6 inh; hit rate 11% among 2,800; HEK293-TRPC6 membrane potential dye fluorescence, FDSS;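 active = ratio signal rise beyond 5 SD above unstimulated control wells' mean, seen in both duplicate runs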;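 note: plate controls were buffer EC0 wells for no effect and acetylcholine ECmax response for full effect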
* = called active by the depositor; i = inactive; nt = not tested or not shown. This is a sample that favours compounds with a hit; in the whole collection about 2.3% have one here.

SMILES | TRPC4 potent | TRPC4 agonist | TRPC6 activator | TRPC4 inh | TRPC6 inh | HEK293 MPD ctr-2 | HEK293 MPD ctr 2-2 | TRPC4 ctr mod | TRPC4/MOR inh 2 | TRPC6 block conf | TRPC6 act confirm | others
CSc1sc(-c2n[nH]c(=S)n2C)c2c1C=CCC2 | i | i | i | i | i | nt | nt | nt | nt | nt | nt
CC(C)NC(=O)C(Cc1ccccc1)N1C(=O)c2ccccc2C1=O (configuration not stated) | i | i | i | i | i | nt | nt | nt | nt | nt | nt
CN(CC(=O)Nc1cccc(F)c1)C(=O)C1CC(=O)N(Cc2ccccc2)C1 (configuration not stated) | i | i | i | i | i | nt | nt | nt | nt | nt | nt
CC1CCN(CC(C)OC(=O)c2ccc3c(c2)OCCO3)CC1 (configuration not stated) | i | i | i | i | -5.2* | 120%* | i | 15%* | i | i | nt
COc1ccc(NC(C)C(=O)N/N=C/c2ccccc2OCc2cccc(Br)c2)cc1 (configuration not stated) | i | i | i | i | i | nt | nt | nt | nt | nt | nt
COc1ccc2c(C)cc(N3CCN(Cc4ccccc4)CC3)nc2c1 | i | i | i | i | i | nt | nt | nt | nt | nt | nt
CN1CCN(NC(=O)Nc2cc(Cl)cc(Cl)c2)CC1 | 26* | i | i | i | i | nt | nt | nt | nt | nt | nt
O=C(NC(=S)Nc1ccccc1N1CCCC1)c1ccc([N+](=O)[O-])cc1 | i | i | i | i | i | nt | nt | nt | nt | nt | nt
CCOC(=O)c1c(C)n(C)c2ccc(O)c(CN(CC)CC)c12 | i | i | i | i | -6.5* | -112%* | i | -14%* | 52%* | 54%* | i
COc1cc(Br)cc2cc(C(=O)OC3CCN(C)CC3)c(=O)oc12 | i | i | i | i | -12* | nt | nt | nt | nt | i | i | TRPC4 sel inh 2=72%*;TRPC4 spec=-25%*;HEK293 MPD ctr 2-1=i;HEK293 MPD ctr-1=-472%*
Cc1cccn2c(=O)c3cc(C(=O)NCCN4CCOCC4)c(=N)n(CCCN4CCOCC4)c3nc12 | i | i | i | i | -5* | 189%* | 164%* | 32%* | 46%* | 61%* | nt
CN1CCN(C(=O)CCN2C(=O)c3ccccc3C2=O)CC1 | i | i | i | i | i | nt | nt | nt | nt | nt | nt
COC(=O)c1ccc(NC(=O)c2snnc2-c2ccccc2)cc1 | i | i | i | i | -7.3* | nt | nt | nt | nt | 93%* | nt | TRPC4 sel inh 2=i;TRPC4 spec=i;HEK293 MPD ctr 2-1=i;HEK293 MPD ctr-1=i
Cc1nn(C(C)C)c(C)c1CN1CCC(C(=O)Nc2cccc(-c3cccc(F)c3)c2)CC1 | i | i | i | i | i | nt | nt | nt | nt | nt | nt
CCCCCc1ccc(OCCC[n+]2ccccc2)c(CCCCC)c1 | i | i | i | i | i | nt | nt | nt | nt | nt | nt
Cc1c(OC(C)C(=O)N2C[C@H]3C[C@@H](C2)c2cccc(=O)n2C3)ccc2c3c(c(=O)oc12)CCC3 (some centres not stated) | i | i | i | i | -5* | 96%* | i | 12%* | i | i | nt

Screens: PubChem BioAssay, Johns Hopkins Ion Channel Center
